Measured values published in ChEMBL document CHEMBL3745600, “2-Amino-thiophene derivatives present antileishmanial activity mediated by apoptosis and immunomodulation in vitro” (Eur J Med Chem, 2015).
Activity calls are given as the source filed them. The rule behind the calls is not given here.

Legend:
[1] = Cytotoxicity against Swiss mouse peritoneal macrophages after 24 hrs by MTT assay; assay type: cell-based, Peritoneal macrophage cell
Procedure, shortened: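 Macrophages were collected from Swiss mice 5 days after thioglycollate (3%) elicitation. About 1 x 10^6 cells per well were incubated in RPMI 1640 with 10% heat-inactivated FBS and compound for 24 h at 37°C, 5% CO₂. MTT was added for 4 h, followed by 10% SDS, and absorbance was read at 540 nm. CC50 was obtained by probit regression.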

[2] = Toxicity in human RBC assessed as induction of hemolytic activity after 1 hr by spectrometer analysis; assay type: cell-based, Erythrocyte; details: red blood cells (RBC)
Procedure, shortened: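 A 5% suspension of human erythrocytes in PBS was mixed 4:1 with serial compound dilutions and incubated 1 h at 37°C. The reaction was stopped with PBS (pH 7.2) and spun 10 min at 1000 x g, and supernatant absorbance was read at 540 nm. Haemolysis was expressed relative to a drug-free blank and to water-induced total lysis. HC50 was obtained by probit regression.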

[3] = Selectivity index, ratio of CC50 for Swiss mouse peritoneal macrophages to IC50 for promastigotes of Leishmania amazonensis IFLA/BR/67/PH8; assay type: functional
Procedure, shortened: (§1)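 Promastigote values came from haemocytometer counts after 72 h at 25°C. Axenic amastigote values came from MTT readings after 24 h at 32°C, using amastigotes differentiated at pH 4.6. All 50% values were obtained by probit regression.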

[4] = Selectivity index, ratio of HC50 for human RBC to IC50 for promastigotes of Leishmania amazonensis IFLA/BR/67/PH8; procedure, shortened: as §1
[5] = Selectivity index, ratio of CC50 for Swiss mouse peritoneal macrophages to EC50 for axenic amastigotes of Leishmania amazonensis IFLA/BR/67/PH8; procedure, shortened: as §1
[6] = Selectivity index, ratio of HC50 for human RBC to IC50 for axenic amastigotes of Leishmania amazonensis IFLA/BR/67/PH8; procedure, shortened: as §1
Leishmania amazonensis [7] = experiment: Antileishmanial activity against axenic amastigotes of Leishmania amazonensis IFLA/BR/67/PH8 after 24 hrs by MTT assay; details: IFLA/BR/67/PH8, 24 h
Leishmania amazonensis [8] = experiment: Antileishmanial activity against promastigotes of Leishmania amazonensis IFLA/BR/67/PH8 after 72 hrs by Neubauer haemocytometer counting; details: IFLA/BR/67/PH8, 72 h
Leishmania amazonensis [9] = experiment: Antileishmanial activity against axenic amastigotes of Leishmania amazonensis IFLA/BR/67/PH8 infected in Swiss mouse peritoneal macrophages assessed as reduction of survival rate at 300 mg/L after 72 hrs by light microscopy analysis; assay type: functional, organism-based
Procedure, shortened: (§2)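 Peritoneal macrophages were plated on glass coverslips at 1 x 10^6 cells/mL in supplemented RPMI 1640 and allowed to adhere for 2 h at 34°C, 5% CO₂. They were infected for 3 h with stationary-phase promastigotes at 10 parasites per macrophage, washed with PBS, then exposed to compound for 24 or 72 h. Coverslips were fixed and Panoptic-stained, and 300 macrophages per coverslip were counted by light microscopy. EC50 was derived by probit regression.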

Leishmania amazonensis [10] = experiment: Antileishmanial activity against axenic amastigotes of Leishmania amazonensis IFLA/BR/67/PH8 infected in Swiss mouse peritoneal macrophages assessed as reduction of survival rate at 50 to 300 mg/L after 24 hrs by light microscopy analysis; assay type: functional, organism-based; procedure, shortened: as §2
Leishmania amazonensis [11] = experiment: Antileishmanial activity against promastigotes of Leishmania amazonensis IFLA/BR/67/PH8 assessed as induction of early apoptosis using Annexin-V staining at IC50 after 4 hrs by flow cytometry (reference value: 8.3%); assay type: functional
Leishmania amazonensis [12] = experiment: Antileishmanial activity against promastigotes of Leishmania amazonensis IFLA/BR/67/PH8 assessed as induction of early apoptosis using Annexin-V staining at 2 times IC50 after 4 hrs by flow cytometry (reference value: 8.3%); assay type: functional
Leishmania amazonensis [13] = experiment: Antileishmanial activity against promastigotes of Leishmania amazonensis IFLA/BR/67/PH8 assessed as induction of early apoptosis using Annexin-V staining at 4 times IC50 after 4 hrs by flow cytometry (reference value: 8.3%); assay type: functional
Leishmania amazonensis [14] = experiment: Antileishmanial activity against promastigotes of Leishmania amazonensis IFLA/BR/67/PH8 assessed as induction of late apoptosis using Annexin-V/PI staining at IC50 after 4 hrs by flow cytometry (reference value: 12.05%); assay type: functional
Leishmania amazonensis [15] = experiment: Antileishmanial activity against promastigotes of Leishmania amazonensis IFLA/BR/67/PH8 assessed as induction of late apoptosis using Annexin-V/PI staining at 2 times IC50 after 4 hrs by flow cytometry (reference value: 12.05%); assay type: functional
Leishmania amazonensis [16] = experiment: Antileishmanial activity against promastigotes of Leishmania amazonensis IFLA/BR/67/PH8 assessed as induction of late apoptosis using Annexin-V/PI staining at 4 times IC50 after 4 hrs by flow cytometry (reference value: 12.05%); assay type: functional
Leishmania amazonensis [17] = experiment: Antileishmanial activity against promastigotes of Leishmania amazonensis IFLA/BR/67/PH8 assessed as induction of necrosis using Annexin-V-FITC/PI staining at 4 times IC50 after 4 hrs by flow cytometry (reference value: 2.6%); assay type: functional
Leishmania amazonensis [18] = experiment: Antileishmanial activity against promastigotes of Leishmania amazonensis IFLA/BR/67/PH8 assessed as induction of DNA fragmentation at 1 to 4 times IC50 after 24 hrs by agarose gel electrophoresis; assay type: functional, organism-based
Procedure, shortened: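 Genomic DNA was extracted with phenol/chloroform and run on agarose with GelRed (1:500) for 1 h at […]. Fragmentation was viewed under UV as a qualitative read-out.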

Leishmania amazonensis [19] = experiment: Antileishmanial activity against axenic amastigotes of Leishmania amazonensis IFLA/BR/67/PH8 infected in Swiss mouse peritoneal macrophages assessed as reduction of survival rate after 24 hrs by light microscopy analysis; assay type: functional, organism-based; procedure, shortened: as §2
Leishmania amazonensis [20] = experiment: Antileishmanial activity against axenic amastigotes of Leishmania amazonensis IFLA/BR/67/PH8 infected in Swiss mouse peritoneal macrophages assessed as reduction of survival rate after 72 hrs by light microscopy analysis; assay type: functional, organism-based; procedure, shortened: as §2
[21] = system: Peritoneal macrophage cell; experiment: Immunomodulatory activity in Swiss mouse peritoneal macrophages infected with promastigotes form of Leishmania amazonensis IFLA/BR/67/PH8 assessed as increase of TNFalpha production at 6.25 to 25 uM after 72 hrs by sandwich ELISA; assay type: functional, cell-based
Procedure, shortened: (§3)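 Supernatants came from infected macrophages treated for 72 h at 37°C, 5% CO₂. TNF-α, IL-12 and IL-10 were measured by sandwich ELISA at 450 nm against murine recombinant cytokine standards. NO was estimated as nitrite by the Griess reaction at 540 nm against a sodium nitrite standard. LPS (10 mg/L) served as positive control. Three experiments were run in triplicate.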

[22] = system: Peritoneal macrophage cell; experiment: Immunomodulatory activity in Swiss mouse peritoneal macrophages infected with promastigotes form of Leishmania amazonensis IFLA/BR/67/PH8 assessed as increase of IL-12 production at 6.25 to 25 uM after 72 hrs by sandwich ELISA; assay type: functional, cell-based; procedure, shortened: as §3
[23] = system: Peritoneal macrophage cell; experiment: Immunomodulatory activity in Swiss mouse peritoneal macrophages infected with promastigotes form of Leishmania amazonensis IFLA/BR/67/PH8 assessed as increase of nitric oxide production at 6.25 to 25 uM after 72 hrs by Griess assay; assay type: functional, cell-based; procedure, shortened: as §3
[24] = system: Peritoneal macrophage cell; experiment: Immunomodulatory activity in Swiss mouse peritoneal macrophages infected with promastigotes form of Leishmania amazonensis IFLA/BR/67/PH8 assessed as increase of IL-10 production at 6.25 to 25 uM after 72 hrs by sandwich ELISA; assay type: functional, cell-based; procedure, shortened: as §3
Leishmania amazonensis [25] = experiment: Antileishmanial activity against promastigotes of Leishmania amazonensis IFLA/BR/67/PH8 assessed as induction of necrosis using Annexin-V-FITC/PI staining at IC50 after 4 hrs by flow cytometry (reference value: 2.6%); assay type: functional
Leishmania amazonensis [26] = experiment: Antileishmanial activity against promastigotes of Leishmania amazonensis IFLA/BR/67/PH8 assessed as induction of necrosis using Annexin-V-FITC/PI staining at 2 times IC50 after 4 hrs by flow cytometry (reference value: 2.6%); assay type: functional
Leishmania amazonensis [27] = experiment: Antileishmanial activity against promastigotes of Leishmania amazonensis IFLA/BR/67/PH8 assessed as viable cells using Annexin-V staining at IC50 after 4 hrs by flow cytometry (reference value: 77%); assay type: functional
Leishmania amazonensis [28] = experiment: Antileishmanial activity against promastigotes of Leishmania amazonensis IFLA/BR/67/PH8 assessed as viable cells using Annexin-V staining at 2 times IC50 after 4 hrs by flow cytometry (reference value: 77%); assay type: functional
Leishmania amazonensis [29] = experiment: Antileishmanial activity against promastigotes of Leishmania amazonensis IFLA/BR/67/PH8 assessed as viable cells using Annexin-V staining at 4 times IC50 after 4 hrs by flow cytometry (reference value: 77%); assay type: functional

| Compound | CC50 at 24 h [1] [µM] | HC50 at 1 h [2] [µM] | Ratio CC50/IC50 [3] | Selectivity Index [4] | Ratio CC50/EC50 [5] | Selectivity Index [6] | EC50 (Leishmania amazonensis [7]) [µM] | IC50 (Leishmania amazonensis [8]) [µM] | further results |
| --- | --- | --- | --- | --- | --- | --- | --- | --- | --- |
| COc1ccc(Br)c(/C=N/c2sc3c(c2C#N)CCCC3)c1 | 211 | > 800 | 2.4 | > 9.1 | 1.26 | > 4.78 | 167 | 88 |  |
| Meglumine antimoniate |  |  | 0.04 | 0.016 | 1.01 | 0.42 |  |  | Activity (Leishmania amazonensis [9]): Active; Activity (Leishmania amazonensis [10]): inactive |
| N#Cc1c(/N=C/c2cccs2)sc2c1CCCCC2 | 722 | > 800 | 3.81 | > 4.22 | 3.75 | > 4.16 | 192 | 189 |  |
| N#Cc1c(/N=C/c2ccc3ncccc3c2)sc2c1CCC2 | 196 | 625 | 3.99 | 12.7 | 1.9 | 6 | 103 | 49.1 |  |
| N#Cc1c(/N=C/c2cc3ccccc3[nH]2)sc2c1CCCCC2 | 49.1 | 721 | 6.65 | 97.9 | 3.1 | 45.5 | 15.8 | 7.37 | Activity (Leishmania amazonensis [11]): 4.07%; Activity (Leishmania amazonensis [12]): 3.5%; Activity (Leishmania amazonensis [13]): 4.06%; Activity (Leishmania amazonensis [14]): 11.6%; Activity (Leishmania amazonensis [15]): 15.6%; Activity (Leishmania amazonensis [16]): 25.2%; Activity (Leishmania amazonensis [17]): 54.9%; Activity (Leishmania amazonensis [18]): Active; Activity (Leishmania amazonensis [19]): Dose-dependent effect; Activity (Leishmania amazonensis [20]): Dose-dependent effect; Activity [21]: inactive; Activity [22]: inactive; Activity [23]: inactive; Activity [24]: inactive; Activity (Leishmania amazonensis [25]): 12.1%; Activity (Leishmania amazonensis [26]): 31.6%; Activity (Leishmania amazonensis [27]): 72.2%; Activity (Leishmania amazonensis [28]): 19%; Activity (Leishmania amazonensis [29]): 15.7% |
| N#Cc1c(/N=C/c2ccccc2)sc2c1CCCC2 | 141 | 682 | 2.29 | 11.1 | 1.13 | 5.4 | 124 | 61.5 |  |
